Results: PMC4797290 (Nucleic Acids Research, 2016)
No end group written: not given here.

Legend:
Format in all cases: cell-based, Escherichia coli
[1] = test system: E. coli SQ110 DTC 23S rRNA 2059C mutant; assay: MIC determination, E. coli SQ110 DTC 2059C mutant; conditions: 23S rRNA mutant 2059C, first line so labelled (r6); highest concentration 100 μM
Outline: (§1)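 E. coli SQ110 DTC background (single chromosomal rrn allele, tolC knockout) carrying 23S rRNA mutations. Cells grown exponentially in LB, diluted to A650 0.005 in 96-well plates. Peptide added in LB and 2-fold serially diluted from a top final concentration of 100 μM. Incubated overnight at 37°C with shaking. Growth read by alamarBlue addition.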

[2] = test system: E. coli SQ110 DTC 23S rRNA A2503C mutant; assay: MIC determination, E. coli SQ110 DTC 2503C mutant; conditions: 23S rRNA mutant 2503C; highest concentration 100 μM
Outline: as §1

[3] = test system: E. coli SQ110 DTC 23S rRNA A2503C/A2059G double mutant; assay: MIC determination, E. coli SQ110 DTC 2503C/2059G double mutant; conditions: 23S rRNA double mutant; highest concentration 100 μM
Outline: as §1

RRIRPRPPRLPRPRPRPLPFPRPGPRPIPRPLPFP [Bac7_1–35]
0.75 µM: MIC, SQ110 DTC 2059C [1] | MIC, SQ110 DTC 2503C [2] | MIC, SQ110 DTC 2503C/2059G [3]
